# Published values pooled from the literature.
# Compare with care: the assays were run in different laboratories.
# Pancreatic alpha-amylase: Pancreatic alpha-amylase (Homo sapiens, UniProt P04746)
# PADI4: Protein-arginine deiminase type-4 (PADI4, Homo sapiens, UniProt Q9UM07)
# CA9: Carbonic anhydrase 9 (CA9, Homo sapiens, UniProt Q16790)
# MAOB: Amine oxidase [flavin-containing] B (MAOB, Homo sapiens, UniProt P27338)
# ALDH1A3: Retinaldehyde dehydrogenase 3 (ALDH1A3, Homo sapiens, UniProt P47895)
SMILES,target,assay,setting,IC50
COc1cc(/C=N/NC(=S)N/N=C/c2ccc(Br)cc2)ccc1Oc1ccnc2cc(Cl)ccc12,Pancreatic alpha-amylase,"enzyme activity, inhibitor, absorbance",,50500 nM
N=C(CCl)NCCC[C@H](NC(=O)c1cnc2cc(Br)ccc2c1)C(=O)NCc1ccccc1,PADI4,"enzyme activity, inhibitor, fluorescence",with preincubation,409 nM
NS(=O)(=O)c1ccc(-c2ccc(Nc3ccncc3)cc2)cc1,CA9,"enzyme activity, inhibitor",,210 nM
O=C(Nc1cccc(Cl)c1)c1ccc2c(c1)C(=O)NC2=O,MAOB,"enzyme activity, inhibitor",,290 nM
COc1cc(/C=N/NC(=S)NN=Cc2ccc(CO)o2)ccc1Oc1ccnc2cc(Cl)ccc12,Pancreatic alpha-amylase,"enzyme activity, inhibitor, absorbance",,46400 nM
N=C(CCl)NCCC[C@H](NC(=O)c1ccc(B(O)O)cc1)c1nc2ccccc2[nH]1,PADI4,"enzyme activity, inhibitor, fluorescence",with preincubation,2200 nM
O=C(N[C@@H](CSCc1ccccc1)C(=O)NO)c1ccccc1,"Lactoylglutathione lyase (GLO1, Homo sapiens, UniProt Q04760)","enzyme activity, inhibitor",,5270 nM
OC[C@H]1O[C@@H](Oc2ccc(O)c3cccc(O)c23)[C@H](O)[C@@H](O)[C@@H]1O,ALDH1A3,"enzyme activity, inhibitor",,< 10000 nM
COc1cc(/C=N/NC(=S)N/N=C/c2ccccc2)ccc1Oc1ccnc2cc(Cl)ccc12,Pancreatic alpha-amylase,"enzyme activity, inhibitor, absorbance",,46400 nM
CS(=O)(=O)Nc1ccc(Nc2nc(-c3cc4cc(Br)ccc4oc3=O)cs2)cc1Oc1ccccc1,CA9,"enzyme activity, inhibitor",,5740 nM
O=C(CCNC(=O)CNC(=O)CC(c1ccccc1)(c1ccccc1)c1ccccc1)NC[C@@H]1CCCN(Cc2ccc(F)nc2)C1,"Muscarinic acetylcholine receptor M4 (CHRM4, Homo sapiens, UniProt P08173)","ligand displacement, radioligand",cell membranes,> 30000 nM
N=C(CCl)NCCC[C@H](NC(=O)c1ccc2cc(B(O)O)ccc2c1)C(=O)NCc1ccccc1,PADI4,"enzyme activity, inhibitor, fluorescence",with preincubation,360 nM
CCCNS(=O)(=O)Nc1ncnc(OCCOc2ncc(Br)cn2)c1-c1ccc(Br)cc1,"Endothelin receptor type B (EDNRB, Homo sapiens, UniProt P24530)","ligand displacement, radioligand",cell membranes,1370 nM
O=C(Nc1ccc(F)c(Cl)c1)c1ccc2c(c1)C(=O)NC2=O,MAOB,"enzyme activity, inhibitor",,15 nM
CN1CCN(c2nc(-c3cc4cc(Br)ccc4oc3=O)cs2)CC1,CA9,"enzyme activity, inhibitor",,1350 nM
Cc1ccc(-c2cccc(C=O)c2)c(C)c1,ALDH1A3,"enzyme activity, inhibitor",,14900 nM
N=C(CCl)NCCC[C@H](NC(=O)c1ccc2ccc(O)cc2c1)C(=O)NCc1ccccc1,PADI4,"enzyme activity, inhibitor, fluorescence",with preincubation,204 nM
COc1cc(/C=N/NC(=S)NN=Cc2cccs2)ccc1Oc1ccnc2cc(Cl)ccc12,Pancreatic alpha-amylase,"enzyme activity, inhibitor, absorbance",,60000 nM
N=C(CCl)NCCC[C@H](NC(=O)c1cccc(NC(=O)c2cc3c(s2)CCC3)c1)C(=O)NCc1ccccc1,PADI4,"enzyme activity, inhibitor, fluorescence",with preincubation,454 nM
O=C(Nc1cccc(Br)c1)c1ccc2c(c1)C(=O)NC2=O,MAOB,"enzyme activity, inhibitor",,180 nM
COc1ccc(N(Cc2csc(-c3ccccc3)n2)C(=O)CCCCCC(=O)NO)cc1,"Histone deacetylase 9 (HDAC9, Homo sapiens, UniProt Q9UKV0)","enzyme activity, inhibitor",,> 10000 nM
